Screening results deposited in PubChem by several laboratories.
T cruzi repl – T. cruzi replication inhibition | T. cruzi beta-gal in NIH3T3, luminescence, 90 h | inhibition, % (concentration not given with the values) | 300,000 tested, 1.4% active | AID 1885;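 active = mean inhibition across valid replicates above about 55%, limit read from the data; inconclusive = mean below that limit but half or more replicates reach it; inactive = mean below it, under half of replicates reach it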;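 note: signal also drops with host cell toxicity which is not excluded here; 0% = plate median of DMSO wells and 100% = zero luminescence signal; higher percent means less beta-gal luminescence so fewer parasites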
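Test system: β-gal T. cruzi (Tulahuen C4) inside NIH/3T3 cells / Quantity: 5,000 cells/well / Measured by: luminescence from GalScreen with 0.05% NP40, read after 60 min / Medium: DMEM plus 2% FBS / Measure: parasite load inhibition, % / Reagent: Tulahuen C4 trypomastigotes, 5000/well / Schedule: co-culture of at least 90 h after 3 h attachment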
Beta apoptosis – blocks beta cell apoptosis; INS-1E cytokine-induced death, ATP luminescence, 48 h; percent of positive-control rescue, neutral wells zero; protection from apoptosis, % (concentration not given with the values); 300,000 tested, 0.8% active;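 active = Every replicate reaches about 75%, or at least half do and their mean reaches it too, limit read from the data; inconclusive = At least half of replicates reach the limit but their mean does not; inactive = Under half of replicates reach the limit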;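 note: 0% = cytokine-treated negative control wells and 100% = positive control rescue; higher means more ATP so stronger rescue from cytokine killing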
CSC inhib – cancer stem cell inhibition; cancer stem cell-like cells viability, luminescence; 300,000 tested, 1.1% active; inhibition, % at 7.5 µM; in the data active = inhibition above about 75%; inconclusive = no clear call, values can overlap the other calls; tested in HMLE shEcad cells
UPR XBP1 act – adaptive UPR (XBP1) activation; CHO-XBP1 luciferase reporter, IRE1-XBP1 UPR activation, luminescence; percent of tunicamycin response, DMSO as zero; activation, % at 20 µM; 330,000 tested, 0.33% active;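 active = versus positive control, 20 µM dose yields 30% or more activation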;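 note: 100% = tunicamycin at 10 µg/mL and 0% = DMSO only wells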
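Material: CHO-XBP1 cells stably carrying IRE1-XBP1-driven luciferase reporter / Amount: 1000 cells per well / Compound: 20 µM, 1% DMSO / Times: 6 h treatment, 37 °C / Detection: luciferase luminescence / Measure: % activation of reporter signal versus tunicamycin and DMSO controls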
Mdm2 MdmX PPI – inhibitors of human Mdm2/MdmX interaction | SaOS-2 split-luciferase Mdm2/MdmX complementation, luminescence | inhibition, % at 8 µM | 330,000 tested, 3% active | AID 485346;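 active = inhibition of at least 50% at 8 µM in the primary screen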
Target sequence (O15151 whole entry, looked up): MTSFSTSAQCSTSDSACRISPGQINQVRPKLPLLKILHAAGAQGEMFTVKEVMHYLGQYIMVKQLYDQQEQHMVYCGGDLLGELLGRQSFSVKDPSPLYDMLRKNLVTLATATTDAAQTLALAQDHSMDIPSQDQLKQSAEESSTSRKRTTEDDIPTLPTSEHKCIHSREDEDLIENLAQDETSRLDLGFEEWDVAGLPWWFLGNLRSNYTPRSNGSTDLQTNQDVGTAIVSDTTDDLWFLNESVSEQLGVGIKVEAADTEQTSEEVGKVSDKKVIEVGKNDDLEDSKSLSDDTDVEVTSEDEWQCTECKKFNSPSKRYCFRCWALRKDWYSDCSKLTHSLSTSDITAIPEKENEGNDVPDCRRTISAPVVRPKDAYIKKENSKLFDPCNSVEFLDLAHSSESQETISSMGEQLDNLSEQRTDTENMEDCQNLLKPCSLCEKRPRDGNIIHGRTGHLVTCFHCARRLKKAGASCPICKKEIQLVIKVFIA
Target sequence (Q00987 whole entry, looked up): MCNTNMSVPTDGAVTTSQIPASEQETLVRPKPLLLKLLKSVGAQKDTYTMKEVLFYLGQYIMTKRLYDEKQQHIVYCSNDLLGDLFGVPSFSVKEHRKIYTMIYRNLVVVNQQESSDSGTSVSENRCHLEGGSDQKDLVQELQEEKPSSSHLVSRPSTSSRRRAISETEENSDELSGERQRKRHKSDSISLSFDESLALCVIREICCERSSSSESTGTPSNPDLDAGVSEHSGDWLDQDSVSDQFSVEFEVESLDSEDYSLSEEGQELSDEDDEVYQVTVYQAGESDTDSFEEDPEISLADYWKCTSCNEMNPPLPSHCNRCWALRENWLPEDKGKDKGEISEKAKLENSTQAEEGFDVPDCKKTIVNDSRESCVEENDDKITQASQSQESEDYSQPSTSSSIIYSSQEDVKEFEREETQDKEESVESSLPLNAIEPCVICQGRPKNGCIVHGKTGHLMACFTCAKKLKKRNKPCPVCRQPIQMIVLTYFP
CHOP UPR activ – apoptotic UPR (CHOP) activation; CHO-CHOP luciferase reporter, luminescence; percent of tunicamycin response over DMSO baseline; activation, % at 10 µM; 330,000 tested, 0.34% active;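 active = at 10 µM dose, activation of 40% or more, normalized to positive control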;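 note: 100% = tunicamycin at 10 µg/mL and 0% = DMSO alone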
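Test system: CHO CHOP reporter cells. Input: 500 CHO-CHOP cells per well. Medium: F12 with 10% FBS. Technique: luciferase luminescence. Measure: percent activation relative to tunicamycin control. Dosing: 10 µM compound, 0.5% DMSO. Timing: 16-18 h cell attachment, then 6 h compound exposure, 37 °C.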
Mdm2-MdmX conf – confirmation of human Mdm2/MdmX interaction inhibitors | inhibition, % at 8 µM | Mdm2-MdmX binding, luminescent assay | 10,000 tested, 55% active | shares compounds with Mdm2 MdmX PPI; in the data active = inhibition above about 40%
FLuc counter – counter-screen for Mdm2/MdmX inhibitors: full-length luciferase. shares compounds with Mdm2 MdmX PPI. inhibition, % at 8 µM. 6,200 tested, 77% active. SaOS-2 full-length luciferase counterscreen, luminescence. AID 504607;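 active = mean inhibition at 8 µM reaching about 37%, which flags the compound as non-specific, limit read from the data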;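 note: p53-null SaOS-2 cells with luciferase driven by a doxycycline-inducible promoter; compound on cells about two nights before reading with doxycycline added after day one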
Starred values were filed as active, the others as inactive; ? = inconclusive; . = not tested or not shown; ! = not confirmed by another sample. Only some compounds are listed: those with a hit (about 5% of all), similar ones and a draw of the others.

SMILES | T cruzi repl | Beta apoptosis | CSC inhib | UPR XBP1 act | Mdm2 MdmX PPI | CHOP UPR activ | Mdm2-MdmX conf | FLuc counter
Cc1cc(Oc2ncccc2[N+](=O)[O-])c2cc(Cl)ccc2n1 | -9 | -6 | 2 | -1 | 56* | -2 | 9 | .
CCc1nnc(N2C(=O)c3ccc(Oc4ccc([N+](=O)[O-])cc4)cc3C2=O)s1 | 3 | 0 | 15 | -1 | 38 | 2 | . | .
CCOC(=O)c1c(NC(=O)COc2ccccc2C#N)sc2c1CC(C)(C)NC2(C)C | 39 | 7 | -2 | 0 | 51* | 3 | 15 | .
COc1ccc(-n2ncc3c(NCc4ccc5c(c4)OCO5)ncnc32)cc1 | -9 | -4 | -8 | 7 | 59* | 4 | -31 | .
COc1ccc(-c2nc(N)ncc2-c2ccc(OC)c(OC)c2)c(O)c1 | 7 | 0 | 7 | 6 | 33 | 2 | . | .
CN(CCO)c1c2c(nc3cc(-c4cccc(F)c4)nn13)CCCC2 | 20 | -2 | 5 | 3 | -75 | 3 | . | .
O=C(CSc1ccccc1F)NNC(=O)c1cncc(Br)c1 | . | -3 | -5 | -3 | -14 | 2 | . | .
COc1cccc2sc(N(CCN(C)C)C(=O)/C=C/c3cccs3)nc12 | -4 | 3 | 6 | 3 | 56* | 0 | 27 | .
CCOC(=O)N1CCN(c2c(F)cc3[nH]c(=S)[nH]c3c2Br)CC1 | 30 | 14 | . | 12 | 61* | -1 | 58* | 47*
CCc1cc2ccc(C)cc2nc1SCC(=O)Nc1cc(C)on1 | -15 | 0 | -9 | -1 | 20 | 2 | . | .
Cc1onc(-c2ccccc2Cl)c1C(=O)O/N=C(\N)c1ccccc1 | 59* | 5 | 41 | -4 | 100* | 3 | 92* | 112*
CC(NCc1ccc(OCc2ccc(Cl)cc2)cc1)C(O)c1ccccc1 (stereo not drawn) | 45 | 35 | 102* | 27 | 100* | 6 | 60* | 52*
Cc1cc(C(=O)OCC(=O)NCc2ccco2)c(C)n1-c1ccc(F)cc1 | -34 | 22 | 56 | 5 | 56* | -1 | 52* | 66*
CCOC(=O)N1CCc2c(sc(NC(=O)c3ccc(Cl)s3)c2C(N)=O)C1 | . | . | 86* | 27 | 55* | 13 | 21 | .
CN(C)C=Nc1ncc2c3ccccc3n(Cc3ccccc3)c2c1C#N | 10 | 1 | -9 | 0 | 20 | 0 | . | .
O=C(N/N=C1/C(=O)c2cccc3cccc1c23)c1ccc(Cl)cc1 | 30 | 27 | 38 | 4 | 59* | 10 | -2 | .
CC(NC(=O)c1ccc(CS(C)(=O)=O)cc1)c1ccc(-c2ccccc2)cc1 (stereo not drawn) | 17 | -2 | -4 | -1 | 52* | 2 | -2 | .
CC(NC(=O)CSc1nc2sc3c(c2c(=O)n1-c1ccccc1)CCCC3)c1ccccc1 (stereo not drawn) | 47 | . | . | 0 | 51* | 3 | 23 | .
COc1ccc(-n2ncc3c(N4CCN(c5cc(C)ccc5C)CC4)ncnc32)cc1 | 24 | 6 | 9 | 2 | 3 | 0 | . | .
O=C(N/N=C/c1cn(-c2cccs2)nc1-c1ccccc1)c1ccccc1O | -24 | 7 | 23 | 6 | 63* | 19 | 15 | .
CCn1c(C)cc(/C=C2/NC(=O)N(Cc3ccccc3F)C2=O)c1C | 9 | 0 | -2 | 2 | -5 | 0 | . | .
CN(C)C(=O)COc1ccc(S(=O)(=O)c2ccc(OCC(=O)N(C)C)cc2)cc1 | -6 | -5 | -5 | -4 | 7 | 3 | . | .
Cc1c(C(=O)OCc2ccccc2)[nH]c2c1C(=O)CC(c1ccco1)C2 (stereo not drawn) | 29 | 23 | 62 | 10 | 67* | 0 | 63* | 81*
Cc1ccc(-c2nnc(SCC(=O)Nc3ccccc3F)o2)cc1 | -8 | 11 | 70 | -4 | 80* | -1 | 67* | 33
COC(=O)Nc1nc2ccc(C(=O)c3cccs3)cc2[nH]1 | -9 | . | 55 | 18 | 53* | 7 | 57* | 126*
SMILES | T cruzi repl | Beta apoptosis | CSC inhib | UPR XBP1 act | Mdm2 MdmX PPI | CHOP UPR activ | Mdm2-MdmX conf | FLuc counter
CCN(CC)S(=O)(=O)c1ccc2oc(SCC(=O)Nc3cc(C)on3)nc2c1 | 60* | 64 | 41 | 1 | 55* | 0 | 57* | 52*
NC(=O)c1ccc[n+](CC(=O)OCCC23CC4CC(CC(C4)C2)C3)c1 | -4 | -3 | -3 | 3 | 1 | -2 | . | .
CCOc1cc(-c2nc(-c3ccccc3)c(-c3cc([N+](=O)[O-])ccc3C)[nH]2)ccc1O | 57* | 5 | . | -2 | 57* | 3 | 13 | .
CC(C)(C)c1ccc(Cn2c(=N)n(CC(O)c3ccco3)c3ccccc32)cc1 (stereo not drawn) | 60* | 38 | 10 | 3 | 98* | -2 | 84* | 40*
O=C1NC2(CCN(Cc3ccccc3)CC2)Oc2ccccc21 | 18 | 3 | . | -2 | 15 | -1 | . | .
O=C(COC(=O)c1cc(-c2ccc(F)cc2)nc2ccccc12)NCC1CCCO1 (stereo not drawn) | 5 | -4 | -3 | -1 | -6 | 1 | . | .
Cc1cccc(NC(=O)CSc2nnc(-c3cc(C)n(-c4ccccc4)c3C)o2)c1C | 6 | -5 | 45 | -5 | 22 | -7 | . | .
Cc1ccc(/C=C2\SC(=S)N(CCCC(=O)Nc3ccccc3C(=O)O)C2=O)cc1 | 0 | 4 | 0 | -7 | -32 | -3 | . | .
CC(=O)c1ccc(Nc2cc(C)nc3c(C)cccc23)cc1 | -1 | 23 | 54 | 2 | 33 | 3 | . | .
Cc1ccc(C(=O)N2CCN(c3ccc(NC(=O)c4cccnc4)cc3)CC2)cc1 | 1 | 9 | 12 | -1 | 20 | -1 | . | .
Cc1cc(Cl)n2ncc(-c3ccccc3)c2n1 | -19 | -8 | -2 | 9 | 63* | 13 | 8 | .
CCc1cccc(N=c2c([N+](=O)[O-])nn(-c3ccc4c(c3)OCCO4)n2O)c1 | 70* | 1 | 14 | 13 | 73* | 12 | 77* | 62*
CCOC(=O)c1nc(Nc2ccc(C(C)=O)cc2)c2ccccc2n1 | -6 | 21 | 2 | 2 | 4 | 0 | . | .
NS(=O)(=O)c1ccc(CCNC(=O)Cc2ccc(Cl)cc2)cc1 | 1 | 2 | 18 | -4 | 14 | 0 | . | .
